Data as given in ChEMBL document CHEMBL1671664 (2009).
Values after ≈ are worked out from the molar mass of the structure shown. Active and inactive are the calls of the source. The calls are words filed in the database; no cut-off is given here.

Assays:
[1] = Antimicrobial activity against Salmonella enterica serovar Stanley isolate s2043 harboring ParC QRDR mutant gene by agar dilution method; type: functional, Salmonella enterica subsp. enterica serovar Stanley
[2] = Antimicrobial activity against Salmonella enterica serovar Braenderup isolate s2906 harboring ParC QRDR mutant gene by agar dilution method; type: functional, Salmonella enterica subsp. enterica serovar Braenderup
Salmonella typhimurium [3] = assay: Antimicrobial activity against qnrS-positive Salmonella enterica serovar Typhimurium isolate s2705 harboring wild type ParC gene by agar dilution method; type: functional, Salmonella enterica subsp. enterica serovar Typhimurium
[4] = tested on: Salmonella enterica subsp. enterica serovar Mbandaka; assay: Drug uptake in qnrA-positive Salmonella enterica serovar Mbandaka isolate s2093 harboring ParC QRDR mutant gene in presence of CCCP; type: functional
In short: (§1)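 Cell suspensions preincubated with 100 μM CCCP before substrate addition. Ciprofloxacin accumulation read by fluorescence (ex 311/em 447 nm), Hoechst 33342 by fluorescence (ex 355/[…]), at 10 min. Expressed relative to S. Typhimurium SL1344. Differences tested by Student t test (P < 0.05).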

[5] = Antimicrobial activity against qnrS-positive Salmonella enterica serovar Montevideo isolate s2209 harboring ParC QRDR mutant gene by agar dilution method; type: functional, Salmonella enterica subsp. enterica serovar Montevideo
[6] = Antimicrobial activity against Salmonella enterica serovar Mbandaka isolate s2159 harboring ParC QRDR mutant gene by agar dilution method; type: functional, Salmonella enterica subsp. enterica serovar Mbandaka
[7] = Antimicrobial activity against Salmonella enterica serovar Corvallis isolate s2064 harboring ParC QRDR mutant gene by agar dilution method; type: functional, Salmonella enterica subsp. enterica serovar Corvallis
[8] = Antimicrobial activity against qnrS-positive Salmonella enterica serovar Montevideo isolate s2944 harboring ParC QRDR mutant gene by agar dilution method; type: functional, Salmonella enterica subsp. enterica serovar Montevideo
Salmonella typhimurium [9] = assay: Antimicrobial activity against qnrS-positive Salmonella enterica serovar Typhimurium isolate s2425 harboring wild type ParC gene by agar dilution method; type: functional, Salmonella enterica subsp. enterica serovar Typhimurium
[10] = tested on: Salmonella enterica subsp. enterica serovar Montevideo; assay: Drug uptake in qnrS-positive Salmonella enterica serovar Montevideo isolate s2209 harboring ParC QRDR mutant gene in presence of CCCP; type: functional; in short: as §1
[11] = Antimicrobial activity against qnrS-positive Salmonella enterica serovar Corvallis isolate s2052 harboring ParC QRDR mutant gene by agar dilution method; type: functional, Salmonella enterica subsp. enterica serovar Corvallis
[12] = Antimicrobial activity against qnrS-positive Salmonella enterica serovar Virginia isolate s2219 harboring ParC QRDR mutant gene by agar dilution method; type: functional, Salmonella enterica subsp. enterica serovar Virginia
Salmonella typhimurium [13] = assay: Antimicrobial activity against Salmonella enterica serovar Typhimurium isolate s2878 harboring wild type ParC gene by agar dilution method; type: functional, Salmonella enterica subsp. enterica serovar Typhimurium
[14] = Antimicrobial activity against Salmonella enterica serovar Montevideo isolate s2317 harboring ParC QRDR mutant gene by agar dilution method; type: functional, Salmonella enterica subsp. enterica serovar Montevideo
[15] = Antimicrobial activity against qnrS-positive Salmonella enterica serovar Braenderup isolate s2856 harboring ParC QRDR mutant gene by agar dilution method; type: functional, Salmonella enterica subsp. enterica serovar Braenderup
[16] = Antimicrobial activity against qnrS-positive Salmonella enterica serovar Corvallis isolate s2017 harboring ParC QRDR mutant gene by agar dilution method; type: functional, Salmonella enterica subsp. enterica serovar Corvallis
Salmonella typhimurium [17] = assay: Antimicrobial activity against Salmonella enterica serovar Typhimurium isolate SL1344 harboring wild type ParC gene by agar dilution method; type: functional, Salmonella enterica subsp. enterica serovar Typhimurium
[18] = Antimicrobial activity against qnrS-positive Salmonella enterica serovar Stanley isolate s2018 harboring ParC QRDR mutant gene by agar dilution method; type: functional, Salmonella enterica subsp. enterica serovar Stanley
[19] = Antimicrobial activity against qnrA-positive Salmonella enterica serovar Mbandaka isolate s2093 harboring ParC QRDR mutant gene by agar dilution method; type: functional, Salmonella enterica subsp. enterica serovar Mbandaka
Escherichia coli [20] = assay: Antimicrobial activity against Escherichia coli DH5[alpha] transformed with Salmonella enterica serovar Corvallis isolate s2017 plasmid encoded qnrS and Parc QRDR Thre57Ser mutant gene by agar dilution method; type: functional
In short: (§2)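 E. coli DH5α transformed by electroporation with qnr-carrying plasmid DNA from donor Salmonella isolates; transformants selected on LB agar with 0.03 μg/ml ciprofloxacin, qnr confirmed by multiplex PCR. MICs to ciprofloxacin and nalidixic acid by agar dilution.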

Escherichia coli [21] = assay: Antimicrobial activity against Escherichia coli DH5[alpha] transformed with Salmonella enterica serovar Corvallis isolate s2052 plasmid encoded qnrS and Parc QRDR Thre57Ser mutant gene by agar dilution method; type: functional; in short: as §2
Escherichia coli [22] = assay: Antimicrobial activity against Escherichia coli DH5[alpha] transformed with Salmonella enterica serovar Montevideo isolate s2209 plasmid encoded qnrS and Parc QRDR Thre57Ser mutant gene by agar dilution method; type: functional; in short: as §2
Escherichia coli [23] = assay: Antimicrobial activity against Escherichia coli DH5[alpha] transformed with Salmonella enterica serovar Montevideo isolate s2944 plasmid encoded qnrS and Parc QRDR Thre57Ser mutant gene by agar dilution method; type: functional; in short: as §2
Escherichia coli [24] = assay: Antimicrobial activity against Escherichia coli DH5[alpha] transformed with Salmonella enterica serovar Virginia isolate s2219 plasmid encoded qnrS and Parc QRDR Thre57Ser mutant gene by agar dilution method; type: functional; in short: as §2
Escherichia coli [25] = assay: Antimicrobial activity against Escherichia coli DH5[alpha] transformed with Salmonella enterica serovar Typhimurium isolate s2425 plasmid encoded qnrS and Parc gene by agar dilution method; type: functional; in short: as §2
Escherichia coli [26] = assay: Antimicrobial activity against Escherichia coli DH5[alpha] transformed with Salmonella enterica serovar Typhimurium isolate s2705 plasmid encoded qnrS and Parc gene by agar dilution method; type: functional; in short: as §2

SMILES | MIC [1] [µg/mL] | MIC [2] [µg/mL] | MIC (Salmonella typhimurium [3]) [µg/mL] | MIC [5] [µg/mL] | MIC [6] [µg/mL] | MIC [7] [µg/mL] | MIC [8] [µg/mL] | MIC (Salmonella typhimurium [9]) [µg/mL] | MIC [11] [µg/mL] | MIC [12] [µg/mL] | MIC (Salmonella typhimurium [13]) [µg/mL] | MIC [14] [µg/mL] | MIC [15] [µg/mL] | MIC [16] [µg/mL] | MIC (Salmonella typhimurium [17]) [µg/mL] | MIC [18] [µg/mL] | MIC [19] [µg/mL] | also measured
O=C(O)c1cn(C2CC2)c2cc(N3CCNCC3)c(F)cc2c1=O [CIPROFLOXACIN] | 0.015 (≈ 0.0453 µM) | 0.015 (≈ 0.0453 µM) | 0.5 (≈ 1.51 µM) | 0.5 (≈ 1.51 µM) | 0.008 (≈ 0.0241 µM) | 0.015 (≈ 0.0453 µM) | 0.5 (≈ 1.51 µM) | 0.5 (≈ 1.51 µM) | 0.5 (≈ 1.51 µM) | 0.5 (≈ 1.51 µM) | 0.03 (≈ 0.0905 µM) | 0.015 (≈ 0.0453 µM) | 0.5 (≈ 1.51 µM) | 0.25 (≈ 0.754 µM) | 0.06 (≈ 0.181 µM) | 0.5 (≈ 1.51 µM) | 4 (≈ 12.1 µM) | Drug uptake [4]: inactive; Drug uptake [10]: inactive
C[C@H]1COc2c(N3CCN(C)CC3)c(F)cc3c(=O)c(C(=O)O)cn1c23.C[C@H]1COc2c(N3CCN(C)CC3)c(F)cc3c(=O)c(C(=O)O)cn1c23.O [LEVOFLOXACIN] | 0.06 | – | 1 | 1 | 0.06 | 0.06 | 1 | 1 | 0.5 | 1 | – | 0.06 | 1 | 1 | – | 1 | 1 | –
COc1c(N2C[C@@H]3CCCN[C@@H]3C2)c(F)cc2c(=O)c(C(=O)O)cn(C3CC3)c12 [MOXIFLOXACIN] | 0.06 (≈ 0.149 µM) | – | – | – | 0.125 (≈ 0.311 µM) | 0.06 (≈ 0.149 µM) | – | – | 2 (≈ 4.98 µM) | – | – | 0.06 (≈ 0.149 µM) | – | – | – | – | 0.5 (≈ 1.25 µM) | –
CCn1cc(C(=O)O)c(=O)c2ccc(C)nc21 [NALIDIXIC ACID] | 4 (≈ 17.2 µM) | 4 (≈ 17.2 µM) | 16 (≈ 68.9 µM) | 32 (≈ 138 µM) | 4 (≈ 17.2 µM) | 4 (≈ 17.2 µM) | 16 (≈ 68.9 µM) | 16 (≈ 68.9 µM) | 16 (≈ 68.9 µM) | 32 (≈ 138 µM) | 16 (≈ 68.9 µM) | 4 (≈ 17.2 µM) | 16 (≈ 68.9 µM) | 16 (≈ 68.9 µM) | 4 (≈ 17.2 µM) | 16 (≈ 68.9 µM) | 16 (≈ 68.9 µM) | MIC (Escherichia coli [20]): 8 µg/mL (≈ 34.4 µM); MIC (Escherichia coli [21]): 8 µg/mL (≈ 34.4 µM); MIC (Escherichia coli [22]): 8 µg/mL (≈ 34.4 µM); MIC (Escherichia coli [23]): 8 µg/mL (≈ 34.4 µM); MIC (Escherichia coli [24]): 8 µg/mL (≈ 34.4 µM); MIC (Escherichia coli [25]): 8 µg/mL (≈ 34.4 µM); MIC (Escherichia coli [26]): 8 µg/mL (≈ 34.4 µM)
CCn1cc(C(=O)O)c(=O)c2cc(F)c(N3CCNCC3)cc21 [NORFLOXACIN] | 0.125 (≈ 0.391 µM) | – | 2 (≈ 6.26 µM) | 2 (≈ 6.26 µM) | 0.125 (≈ 0.391 µM) | 0.06 (≈ 0.188 µM) | 2 (≈ 6.26 µM) | 2 (≈ 6.26 µM) | 1 (≈ 3.13 µM) | 2 (≈ 6.26 µM) | – | 0.125 (≈ 0.391 µM) | 2 (≈ 6.26 µM) | 2 (≈ 6.26 µM) | – | 2 (≈ 6.26 µM) | 16 (≈ 50.1 µM) | –
CC1COc2c(N3CCN(C)CC3)c(F)cc3c(=O)c(C(=O)O)cn1c23 (stereo unspecified) [OFLOXACIN] | 0.125 (≈ 0.346 µM) | – | 2 (≈ 5.53 µM) | 2 (≈ 5.53 µM) | 0.125 (≈ 0.346 µM) | 0.03 (≈ 0.083 µM) | 2 (≈ 5.53 µM) | 2 (≈ 5.53 µM) | 1 (≈ 2.77 µM) | 2 (≈ 5.53 µM) | – | 0.125 (≈ 0.346 µM) | 2 (≈ 5.53 µM) | 2 (≈ 5.53 µM) | – | 2 (≈ 5.53 µM) | 1 (≈ 2.77 µM) | –
